How the values were obtained:
Format in all cases: functional
KM12 = assay: Growth inhibition of human KM12 cells assessed as cell growth at 10^-5 M after 48 hrs by sulforhodamine B assay; conditions: KM12, 48 h, read-out: Activity
A549 [1] = assay: Growth inhibition of human A549/ATCC cells assessed as cell growth at 10^-7 M after 48 hrs by sulforhodamine B assay; conditions: A549, 48 h, read-out: Activity
Outline: (§1)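 Five-dose NCI-60 run (0.01, 0.1, 1, 10 and 100 µM, as 10-fold dilutions from a DMSO stock made at 400× the top final level). Cells were grown in RPMI 1640 with 5% FBS and 2 mM glutamine and plated for 24 h. They were then exposed for 48 h at 37 °C and 5% CO2. TCA fixation was followed by SRB staining with A515 read-out. Percent growth was taken relative to time-zero and control plates.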

NCI-H23 = assay: Growth inhibition of human NCI-H23 cells assessed as cell growth at 10^-5 M after 48 hrs by sulforhodamine B assay; conditions: NCI-H23, 48 h, read-out: Activity
Malme-3M = assay: Growth inhibition of human MALME-3M cells assessed as cell growth at 10^-6 M after 48 hrs by sulforhodamine B assay; conditions: read-out: Activity
[2] = Growth inhibition of human Hs 578T cells after 48 hrs by sulforhodamine B assay; conditions: for CC50: read-out: LC50 (the source's name)
Outline: (§2)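 Adherent cells in RPMI 1640 with 5% FBS and 2 mM L-glutamine were plated at 5000–40,000 cells/well and grown 24 h. Five concentrations (0.01–100 µM, DMSO stock) were added for 48 h at 37 °C. Cells were fixed with cold TCA (10% final) and stained with SRB, read at 515 nm. GI50 came from log concentration–growth curves against time-zero and control plates.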

SNB-19 = assay: Growth inhibition of human SNB19 cells assessed as cell growth at 10^-5 M after 48 hrs by sulforhodamine B assay; conditions: SNB-19, 48 h, read-out: Activity
SN12C = assay: Growth inhibition of human SN12C cells after 48 hrs by sulforhodamine B assay; conditions: for CC50: read-out: LC50 (the source's name); outline: as §2
PC-3 = assay: Growth inhibition of human PC3 cells assessed as cell growth at 10^-7 M after 48 hrs by sulforhodamine B assay; conditions: PC-3, 48 h, read-out: Activity
786-0 [3] = assay: Growth inhibition of human 786-0 cells assessed as cell growth at 10^-5 M after 48 hrs by sulforhodamine B assay; conditions: 786-0, 48 h, read-out: Activity; outline: as §1
UACC-257 = assay: Growth inhibition of human UACC257 cells assessed as cell growth at 10^-8 M after 48 hrs by sulforhodamine B assay; conditions: UACC-257, 48 h, read-out: Activity
HOP-62 [4] = assay: Growth inhibition of human HOP62 cells assessed as cell growth at 10^-5 M after 48 hrs by sulforhodamine B assay; conditions: HOP-62, 48 h, read-out: Activity
Outline: (§3)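 Five-dose screen at NCI. Cells in RPMI 1640 with 5% FBS and 2 mM L-glutamine, seeded at 5000–40,000 cells/well and grown 24 h at 37 °C, 5% CO2 before dosing, with time-zero plates TCA-fixed. Drug diluted from DMSO stock to 0.01, 0.1, 1, 10 and 100 µM final, 48 h. Cells fixed with cold TCA (10% final), stained with 0.4% SRB and read at 515 nm. Percent growth from Tz, control and test absorbances; GI50, TGI and LC50 from dose-response curves.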

SF-539 [5] = assay: Growth inhibition of human SF539 cells assessed as cell growth at 10^-4 M after 48 hrs by sulforhodamine B assay; conditions: SF-539, 48 h, read-out: Activity
HOP-92 = assay: Growth inhibition of human HOP92 cells assessed as cell growth at 10^-7 M after 48 hrs by sulforhodamine B assay; conditions: HOP-92, 48 h, read-out: Activity; outline: as §3
BT-549 = assay: Growth inhibition of human BT549 cells assessed as cell growth at 10^-4 M after 48 hrs by sulforhodamine B assay; conditions: BT-549, 48 h, read-out: Activity; outline: as §1
SW-620 = assay: Growth inhibition of human SW620 cells assessed as cell growth at 10^-4 M after 48 hrs by sulforhodamine B assay; conditions: SW-620, 48 h, read-out: Activity
T47D = assay: Growth inhibition of human T47D cells assessed as cell growth at 10^-8 M after 48 hrs by sulforhodamine B assay; conditions: read-out: Activity
HCT-15 = assay: Growth inhibition of human HCT15 cells assessed as cell growth at 10^-5 M after 48 hrs by sulforhodamine B assay; conditions: HCT-15, 48 h, read-out: Activity; outline: as §3
MDA-MB-231 = assay: Growth inhibition of human MDA-MB-231 cells assessed as cell growth at 10^-4 M after 48 hrs by sulforhodamine B assay; conditions: MDA-MB-231, 48 h, read-out: Activity
HOP-62 [6] = assay: Growth inhibition of human HOP62 cells after 48 hrs by sulforhodamine B assay; conditions: HOP-62, 48 h; for CC50: read-out: LC50 (the source's name); outline: as §3
A549 [7] = assay: Growth inhibition of human A549/ATCC cells after 48 hrs by sulforhodamine B assay; conditions: A549, 48 h; for CC50: read-out: LC50 (the source's name); outline: as §2
HT-29 = assay: Growth inhibition of human HT-29 cells assessed as cell growth at 10^-6 M after 48 hrs by sulforhodamine B assay; conditions: HT-29, 48 h, read-out: Activity; outline: as §3
SF-295 = assay: Growth inhibition of human SF295 cells assessed as cell growth at 10^-6 M after 48 hrs by sulforhodamine B assay; conditions: SF-295, 48 h, read-out: Activity
RPMI-8226 = assay: Growth inhibition of human RPMI8226 cells assessed as cell growth at 10^-7 M after 48 hrs by sulforhodamine B assay; conditions: RPMI-8226, 48 h, read-out: Activity
SF-539 [8] = assay: Growth inhibition of human SF539 cells after 48 hrs by sulforhodamine B assay; conditions: SF-539, 48 h; for CC50: read-out: LC50 (the source's name); outline: as §2
786-0 [9] = assay: Growth inhibition of human 786-0 cells assessed as cell growth at 10^-8 M after 48 hrs by sulforhodamine B assay; conditions: 786-0, 48 h, read-out: Activity; outline: as §1
HCT-116 = assay: Growth inhibition of human HCT116 cells assessed as cell growth at 10^-6 M after 48 hrs by sulforhodamine B assay; conditions: HCT-116, 48 h, read-out: Activity; outline: as §3
SR = assay: Growth inhibition of human SR cells assessed as cell growth at 10^-4 M after 48 hrs by sulforhodamine B assay; conditions: read-out: Activity
[10] = Growth inhibition of human HCC2998 cells assessed as cell growth at 10^-8 M after 48 hrs by sulforhodamine B assay; conditions: HCC 2998, 48 h, read-out: Activity; outline: as §3
TK-10 = assay: Growth inhibition of human TK10 cells assessed as cell growth at 10^-5 M after 48 hrs by sulforhodamine B assay; conditions: TK-10, 48 h, read-out: Activity
NCI-H322M = assay: Growth inhibition of human NCI-H322M cells assessed as cell growth at 10^-4 M after 48 hrs by sulforhodamine B assay; conditions: read-out: Activity

SMILES | growth at 10 µM (KM12) [%] | growth at 0.1 µM (A549 [1]) [%] | growth at 10 µM (NCI-H23) [%] | growth at 1 µM (Malme-3M) [%] | CC50 [2] [µM] | growth at 10 µM (SNB-19) [%] | TGI (SN12C) [µM] | CC50 (SN12C) [µM] | growth at 0.1 µM (PC-3) [%] | growth at 10 µM (786-0 [3]) [%] | growth at 0.01 µM (UACC-257) [%] | growth at 10 µM (HOP-62 [4]) [%] | growth at 100 µM (SF-539 [5]) [%] | growth at 0.1 µM (HOP-92) [%] | growth at 100 µM (BT-549) [%] | growth at 100 µM (SW-620) [%] | growth at 0.01 µM (T47D) [%] | growth at 10 µM (HCT-15) [%] | growth at 100 µM (MDA-MB-231) [%] | GI50 (HOP-62 [6]) [µM] | other results
O=S(=O)(Nc1ccc(Cl)cc1)c1ccc2nc(-c3ccccc3)c(-c3ccccc3)nc2c1 | 5 | 97 | 4 | 103 | > 100 | 17 | > 100 | > 100 | 92 | -45 | 94 | 13 | 73 | 92 | 61 | 70 | 95 | 3 | 54 | 3.95 | TGI [2]: > 100 µM; TGI (HOP-62 [6]): > 100 µM; CC50 (HOP-62 [6]): > 100 µM; TGI (A549 [7]): > 100 µM; CC50 (A549 [7]): > 100 µM; growth at 1 µM (HT-29): 85%; growth at 1 µM (SF-295): 82%; growth at 0.1 µM (RPMI-8226): 101%; TGI (SF-539 [8]): > 100 µM; CC50 (SF-539 [8]): > 100 µM; growth at 0.01 µM (786-0 [9]): 97%; growth at 1 µM (HCT-116): 80%; growth at 100 µM (SR): 50%; growth at 0.01 µM [10]: 99%; growth at 10 µM (TK-10): 9%; growth at 100 µM (NCI-H322M): 88%
O=S(=O)(Nc1ccccn1)c1ccc2nc(-c3ccccc3)c(-c3ccccc3)nc2c1 | 6 | 98 | 4 | 115 | > 100 | 17 | > 100 | > 100 | 93 | -30 | 96 | 16 | 54 | 92 | 49 | 59 | 95 | 3 | 41 | 4.54 | GI50 [2]: 1.56 µM; TGI (HOP-62 [6]): > 100 µM; CC50 (HOP-62 [6]): > 100 µM; TGI (A549 [7]): > 100 µM; CC50 (A549 [7]): > 100 µM; growth at 1 µM (HT-29): 79%; growth at 1 µM (SF-295): 90%; growth at 0.1 µM (RPMI-8226): 104%; TGI (SF-539 [8]): > 100 µM; CC50 (SF-539 [8]): > 100 µM; growth at 0.01 µM (786-0 [9]): 100%; growth at 1 µM (HCT-116): 75%; growth at 100 µM (SR): 18%; growth at 0.01 µM [10]: 99%; growth at 10 µM (TK-10): 4%; growth at 100 µM (NCI-H322M): 65%

From ChEMBL document CHEMBL2407075, “Sulphonamido-quinoxalines: search for anticancer agent” (Eur J Med Chem, 2013)
